System: MS2 coat protein
Assay: apparent Kd, MS2 coat protein; higher = weaker binding; RNA-MaP array; FMN 200 µM where present
Outline: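 Each design was made on Illumina sequencing-chip clusters by stalled E. coli RNA polymerase and titrated with SNAP-549-labelled MS2 coat protein from 0.7 or 1.5 nM, doubling to 3 µM, in the absence and then the presence of constant ligand. The buffer was 100 mM Tris-HCl pH 7.5, 80 mM KCl, 4 mM MgCl2, BSA, DTT, yeast tRNA and Tween-20. The apparent Kd is the median of filtered per-cluster fits of binding curves, with green signal normalised to red-channel RNA signal and control-cluster median Fmax.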

[1] = designed as: OFF switch for flavin mononucleotide, no ligand
[2] = ligand present: flavin mononucleotide, designed as: OFF switch for flavin mononucleotide
[3] = designed as: ON switch for flavin mononucleotide, no ligand
[4] = ligand present: flavin mononucleotide, designed as: ON switch for flavin mononucleotide

Sequence: CAAUGGUUCCUUAUACUCUCGUCACAUGAGGAUCACCCAUGUAGAAGGCAGCCGGGCUGUCAGGCUGAGGAUAUACAUUUAAAA
- apparent Kd [1]: 0.0178 µM
- apparent Kd [2]: 0.0549 µM

Sequence: UGAUCUUACAUGAGGAUCACCCAUGUAGGCCAGUAACUAACCAGAAGGCACGUAGAGUACAACAGUGAGGAUAUGGAUGACAUA
- apparent Kd [3]: 0.00929 µM
- apparent Kd [4]: 0.00595 µM

Sequence: AUGCCGUGCAGAGCGCGACGGCGUACAUGAGGAUCACCCAUGUAGGAUAUACUACACAAAGUGUAGUAGAAGGACAUGCGACUG
- apparent Kd [1]: 0.062 µM
- apparent Kd [2]: 0.145 µM

Sequence: GUCUCGUCAGGAUAUGACGCUACAUUUUUUUUUUAGAAGAGUCAGAAGGGACAUGAGGAUCACCCAUGUGAUUC
- apparent Kd [1]: 0.288 µM
- apparent Kd [2]: 0.218 µM

Sequence: GUCAGCUCGUGAGGAUAUACAACACUGCUUCGGCAGUGUAUUAAGAUCACAUGAGGAUCACCCAUGUAGAAGGCACUAGCUGAU
- apparent Kd [1]: 0.0139 µM
- apparent Kd [2]: 0.256 µM

Sequence: AAGUAGAUCCGAGGAUAUACAAUCCGGAAACGGUACAUGAGGAUCACCCAUGUAGAAGGCGGAUCUACAGGUACUAAAGUACCU
- apparent Kd [1]: 0.00558 µM
- apparent Kd [2]: 0.00798 µM

Sequence: CAUCGGAAGCAGAAGGCAUGAACGGACAUGAGGAUCACCCAUGUUGGAAACUCAUGCCCGAAAGAUGAGGAUAUGCGUCCGGGU
- apparent Kd [1]: 0.0728 µM
- apparent Kd [2]: 0.017 µM

Sequence: AUCGUGUUAGGAUAUGCAUGUCGCUGGGUAGCUAGCGAUAGGCAGAAGGAACAUGAGGAUCACCCAUGUUCGGG
- apparent Kd [1]: 0.158 µM
- apparent Kd [2]: 0.078 µM

Sequence: CGCGAAAACAUAGGAUAUUGUUACAUGAGGAUCACCCAUGUCAACCAUGUAGCUCGAAUUGUUGACAAGAAGGAUGAGGUCGCG
- apparent Kd [3]: 0.0483 µM
- apparent Kd [4]: 0.103 µM

Sequence: UUGAGGUCAGGAUAUGCAUGGCGGGACUUGCGUCGUGGCGUGCAGAAGGGACAUGAGGAUCACCCAUGUGGAGG
- apparent Kd [1]: 0.176 µM
- apparent Kd [2]: 0.233 µM

Sequence: CCUGCACAUGAGGAUCACCCAUGUCAGGAUAUCUCGCCGUCGGCUUGCCGACGGUAUUAGAGAAGGGACAAGGG
- apparent Kd [1]: 0.0234 µM
- apparent Kd [2]: 0.029 µM

Sequence: AAUUUACAGCUAGGAUAUACAUGAGGAUCACCCAUGUAACGAUCGGAUCUUAUGAUCGUAUCCGUGUAGAAGGAGCAAAUAAGA
- apparent Kd [1]: 0.00646 µM
- apparent Kd [2]: 0.00639 µM

Sequence: GUAGCAUACCGAGGAUAUUCUAACCGGAAACGGACAUGAGGAUCACCCAUGUGGCGAAAGCCUUGGGAGAAGGCGGAAUGCUAC
- apparent Kd [3]: 0.0123 µM
- apparent Kd [4]: 0.0128 µM

Sequence: CUCGAGUGAGGAUAUAUACUUCCAUCAUUUGAGAGAGAAGUAUAGAAGGCACAUGAGGAUCACCCAUGUAUAAA
- apparent Kd [1]: 0.0475 µM
- apparent Kd [2]: 0.0697 µM

Sequence: UUAUAUAUAUAAGGAUAUGUAUAUCCAACAUGAGGAUCACCCAUGUUGAGGAUCACCCAUGUAAAGCAGAAGGUAUAUAUAAAU
- apparent Kd [3]: 0.0428 µM
- apparent Kd [4]: 0.0264 µM

Sequence: GUAGAGAUUACAUGAGGAUCACCCAUGUCAGAACGGGUAAUCAGAAGGUAUUAUUAGAGAGAGGGUAAGGAUAUGAUUUUUUAU
- apparent Kd [3]: 0.634 µM
- apparent Kd [4]: 0.438 µM

Sequence: CCCGUGUUAGGAUAUACGGCACACCCGCCAGCGGGUAUAUAGUAGAAGGAACAUGAGGAUCACCCAUGUAUAGC
- apparent Kd [1]: 0.0161 µM
- apparent Kd [2]: 0.0466 µM

Sequence: UUUUUAAAUAUAGGAUAUGGAAACAUGAGGAUCACCCAUGUAUGAUAAGAUAAAUUAUGAUAUAGCCAGAAGGAUACAAUUUUU
- apparent Kd [3]: 0.0319 µM
- apparent Kd [4]: 0.0386 µM

Sequence: GAAUUCGCAUGAGGAUAUGCACUCAUUUCAUGUGCAGAAGGUAUAACAUUAGACAUGAGGAUCACCCAUGUAUUAGUCAUUAAC
- apparent Kd [3]: 0.0101 µM
- apparent Kd [4]: 0.00937 µM

Sequence: AAUAACAGAGGAUAUACUGUUUUAUGUAUUUAUUAUUUUAAACAUGAGGAUCACCCAUGUAGAAGGCUGAAUGA
- apparent Kd [1]: 0.0238 µM
- apparent Kd [2]: 0.022 µM

Sequence: CCCAGCUAUGUGAGGAUAUUCACAUCGAUGGUAGUGAAGAAGGCACAUGAGGAUCACCCAUGUUGGUUGCCGAU
- apparent Kd [1]: 0.0194 µM
- apparent Kd [2]: 0.0287 µM

Sequence: AUGUGCCGGUCAGGAUAUCAACCACAUUGGCCAUGAGAAGGGACAGCACAUGAGGAUCACCCAUGUACACGCUGUGCGGAUGGG
- apparent Kd [1]: 0.273 µM
- apparent Kd [2]: 0.122 µM

Sequence: AAAUAGACAGGAUAUGCAUGAAAAUUAAAAAAAAAAAAAAAACAUGAGGAUCACCCAUGUAGAAGGGUCAAAAA
- apparent Kd [1]: 0.107 µM
- apparent Kd [2]: 0.0995 µM

From the EternaBench riboswitch data
